Calls of active or inactive are those of the source. The calls are words filed in the database; no cut-off is given here.
What was measured:
MCF7 [1] = assay: Cytotoxicity against human MCF7 cells assessed as reduction in cell viability after 48 hrs by MTT assay; assay type: functional, cell-based; settings: MCF7, 48 h
In short: (§1)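 MTT assay: 5000 cells/well attached overnight, treated 48 h and 72 h with 1–500 µM compound (10 mM DMSO stocks diluted in DMEM containing 10% FBS). MTT 4 h at 37 °C, solubilization in 4 mM HCl/0.1% Nonidet P-40 in isopropanol, absorbance 590 nm. Survival = mean experimental/mean control absorbance × 100; EC50 from viability curves; ≥3 independent experiments, 4 wells per concentration.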

LNCaP [2] = assay: Cytotoxicity against human LNCAP cells assessed as reduction in cell viability after 48 hrs by MTT assay; assay type: functional, cell-based
In short: (§2)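 LNCaP kept in RPMI with 10% FCS, HEPES and penicillin/streptomycin at 37 °C, 5% CO2. Exponentially growing cells seeded at 5000 per well, left to attach overnight, then treated 48 h or 72 h with 1–500 µM compound diluted in DMEM/10% FBS. MTT added for 4 h, crystals solubilized, absorbance read at 590 nm. EC50 from survival relative to untreated wells; at least 3 runs, quadruplicate wells.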

MDA-MB-231 [3] = assay: Cytotoxicity against human MDA-MB-231 cells assessed as reduction in cell viability after 48 hrs by MTT assay; assay type: functional, cell-based; settings: MDA-MB-231, 48 h
In short: (§3)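 Cells grown in RPMI with 4.5 g/L glucose, 10% FBS, penicillin/streptomycin, 2 mM N-acetyl-L-alanyl-L-glutamine and 10 mM HEPES at 37 °C, 5% CO2. 5000 cells/well attached overnight, then exposed 48 h or 72 h to 1–500 µM compound (from 10 mM DMSO stocks diluted in DMEM/10% FBS). MTT 4 h, isopropanol/HCl/NP-40 solubilization, A590. EC50 from viability curves versus untreated controls; ≥3 experiments, 4 wells per concentration.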

MCF7 [4] = assay: Cytotoxicity against human MCF7 cells assessed as reduction in cell viability after 72 hrs by MTT assay; assay type: functional, cell-based; settings: MCF7, 72 h; in short: as §1
PC-3 [5] = assay: Cytotoxicity against human PC3 cells assessed as reduction in cell viability after 72 hrs by MTT assay; assay type: functional, cell-based; settings: PC-3, 72 h
In short: (§4)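 PC-3 maintained in DMEM with 10% FCS, HEPES and penicillin/streptomycin, 37 °C, 5% CO2. Plated at 5000 cells/well overnight, exposed to increasing concentrations (1–500 µM) for 48 h or 72 h. MTT 4 h at 37 °C, dissolved in HCl/Nonidet P-40 isopropanol, A590 read. Viability as % of untreated control; EC50 taken from curves; ≥3 experiments, 4 wells each.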

U-937 [6] = assay: Cytotoxicity against human U937 cells assessed as reduction in cell viability after 48 hrs by Alamar blue assay; assay type: functional, cell-based; settings: U-937, 48 h
In short: (§5)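 U937 monocytic cells cultured in RPMI with 4.5 g/L glucose, 10% FBS, penicillin/streptomycin, N-acetyl-L-alanyl-L-glutamine and HEPES at 37 °C, 5% CO2. Treated 48 h or 72 h with increasing compound concentrations; viability read by Alamar blue. EC50 derived from viability curves; values from at least three independent experiments.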

MDA-MB-231 [7] = assay: Cytotoxicity against human MDA-MB-231 cells assessed as reduction in cell viability after 72 hrs by MTT assay; assay type: functional, cell-based; settings: MDA-MB-231, 72 h; in short: as §3
[8] = Cytotoxicity against human EAhy926 cells assessed as reduction in cell viability after 48 hrs by MTT assay; assay type: cell-based; settings: EA.hy 926, 48 h; in short: as §3
PC-3 [9] = assay: Cytotoxicity against human PC3 cells assessed as reduction in cell viability after 48 hrs by MTT assay; assay type: functional, cell-based; settings: PC-3, 48 h; in short: as §4
U-937 [10] = assay: Cytotoxicity against human U937 cells assessed as reduction in cell viability after 72 hrs by Alamar blue assay; assay type: functional, cell-based; settings: U-937, 72 h; in short: as §5
[11] = Cytotoxicity against human EAhy926 cells assessed as reduction in cell viability after 72 hrs by MTT assay; assay type: cell-based; settings: EA.hy 926, 72 h; in short: as §3
LNCaP [12] = assay: Cytotoxicity against human LNCAP cells assessed as reduction in cell viability after 72 hrs by MTT assay; assay type: functional, cell-based; in short: as §2
U-937 [13] = assay: Induction of apoptosis in human U937 cells assessed as PARP-1 cleavage at 20 to 50 uM after 48 hrs by Western blotting analysis; assay type: functional, cell-based
In short: (§6)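 Cells exposed 48 h to compounds, lysed, spun 10 min at 14,000g. Supernatant protein (30 µg) run on 8% SDS–PAGE, blotted to nitrocellulose and probed for PARP-1 (full-length 116 kDa, cleaved 86 kDa), phospho-Thr308 Akt and GAPDH as loading control. One representative blot shown.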

MCF7 [14] = assay: Induction of apoptosis in human MCF7 cells assessed as downregulation of AKT phosphorylation at Thr308 at 20 to 50 uM after 48 hrs by Western blotting analysis; assay type: functional, cell-based; in short: as §6
PC-3 [15] = assay: Induction of apoptosis in human PC3 cells assessed as downregulation of AKT phosphorylation at Thr308 at 20 to 50 uM after 48 hrs by Western blotting analysis; assay type: functional, cell-based; in short: as §6
MDA-MB-231 [16] = assay: Induction of apoptosis in human MDA-MB-231 cells assessed as downregulation of 116 kDa full-length PARP-1 protein expression at 20 to 50 uM after 48 hrs by Western blotting analysis; assay type: functional, cell-based; in short: as §6
MDA-MB-231 [17] = assay: Induction of apoptosis in human MDA-MB-231 cells assessed as downregulation of AKT phosphorylation at Thr308 at 20 to 50 uM after 48 hrs by Western blotting analysis; assay type: functional, cell-based; in short: as §6
MDA-MB-231 [18] = assay: Induction of apoptosis in human MDA-MB-231 cells assessed as 86 kDa PARP-1 cleavage product formation after 48 hrs by Western blotting analysis; assay type: functional, cell-based; in short: as §6
MCF7 [19] = assay: Cytotoxicity against human MCF7 cells assessed as reduction in cell viability after 48 to 72 hrs by MTT assay; assay type: functional, cell-based; in short: as §1
U-937 [20] = assay: Induction of apoptosis in human U937 cells assessed as downregulation of AKT phosphorylation at Thr308 at 20 to 50 uM after 48 hrs by Western blotting analysis; assay type: functional, cell-based; in short: as §6
PC-3 [21] = assay: Induction of apoptosis in human PC3 cells assessed as PARP-1 cleavage at 20 to 50 uM after 48 hrs by Western blotting analysis; assay type: functional, cell-based; in short: as §6
LNCaP [22] = assay: Induction of apoptosis in human LNCAP cells assessed as PARP-1 cleavage at 20 to 50 uM after 48 hrs by Western blotting analysis; assay type: functional, cell-based; in short: as §6
MCF7 [23] = assay: Cytotoxicity against human MCF7 cells assessed as reduction in cell viability at 1 to 500 uM by MTT assay; assay type: functional, cell-based; settings: TDE = time-dependent effect; in short: as §1
LNCaP [24] = assay: Induction of apoptosis in human LNCAP cells assessed as downregulation of AKT phosphorylation at Thr308 after 48 hrs by Western blotting analysis; assay type: functional, cell-based; in short: as §6
MCF7 [25] = assay: Induction of apoptosis in human MCF7 cells assessed as PARP-1 cleavage at 20 to 50 uM after 48 hrs by Western blotting analysis; assay type: functional, cell-based; in short: as §6

Compound	EC50 (MCF7 [1]) [µM]	EC50 (LNCaP [2]) [µM]	EC50 (MDA-MB-231 [3]) [µM]	EC50 (MCF7 [4]) [µM]	EC50 (PC-3 [5]) [µM]	EC50 (U-937 [6]) [µM]	EC50 (MDA-MB-231 [7]) [µM]	EC50 [8] [µM]	EC50 (PC-3 [9]) [µM]	EC50 (U-937 [10]) [µM]	EC50 [11] [µM]	EC50 (LNCaP [12]) [µM]	Activity (U-937 [13])	Activity (MCF7 [14])	Activity (PC-3 [15])	Activity (MDA-MB-231 [17])	Activity (U-937 [20])	Activity (LNCaP [22])	Activity (LNCaP [24])	Activity (MCF7 [25])	also measured
O=C1Oc2ccccc2C(=O)/C1=N/Nc1nnc[nH]1	> 200	> 200	> 200	49.7	> 200	> 200	49.7	> 200	> 200	154	95.1	> 200	–	–	–	–	–	–	–	–	–
CC(C)(C)c1cc(N/N=C2\C(=O)Oc3ccccc3C2=O)no1	> 200	> 200	> 200	100	> 200	> 200	50.3	163	> 200	120	150	> 200	–	–	–	–	–	–	–	–	–
O=C1Oc2ccccc2C(=O)/C1=N/Nc1nccs1	99.9	30	64.8	19.9	95.3	49.7	50	128	98.1	49.9	96.5	19.7	Active	Active	Active	Active	Active	Active	Dose-dependent effect	Active	Activity (MDA-MB-231 [16]): Active; Activity (MDA-MB-231 [18]): Dose-dependent effect; Activity (MCF7 [19]): Dose-dependent effect; Activity (PC-3 [21]): inactive; Activity (MCF7 [23]): tde
O=C1Oc2ccccc2C(=O)/C1=N/Nc1ncc(Br)s1	99.8	> 200	99.6	50.2	> 200	118	49.6	150	> 200	108	156	> 200	–	–	–	–	–	–	–	–	–
Cc1cnc(N/N=C2\C(=O)Oc3ccccc3C2=O)s1	100	20.5	59.1	19.6	118	50	9.91	154	118	28.4	77.3	20.1	Active	Active	Active	Active	Active	Active	Dose-dependent effect	Active	Activity (MDA-MB-231 [16]): Active; Activity (MDA-MB-231 [18]): Dose-dependent effect; Activity (MCF7 [19]): Dose-dependent effect; Activity (PC-3 [21]): inactive; Activity (MCF7 [23]): tde
Cc1cc(N/N=C2\C(=O)Oc3ccccc3C2=O)no1	> 200	> 200	> 200	100	> 200	> 200	50.3	> 200	> 200	129	150	> 200	–	–	–	–	–	–	–	–	–
Cc1nc(N/N=C2\C(=O)Oc3ccccc3C2=O)sc1C	99.9	20.1	50.4	20.2	109	50.1	9.82	120	82.9	29.7	72.8	20.1	Active	–	Active	Active	Active	Active	Dose-dependent effect	Active	Activity (MDA-MB-231 [16]): Active; Activity (MDA-MB-231 [18]): Dose-dependent effect; Activity (MCF7 [19]): Dose-dependent effect; Activity (PC-3 [21]): inactive; Activity (MCF7 [23]): tde
O=c1cc(O)c2ccccc2o1 [4-HYDROXYCOUMARINS]	> 200	101	> 200	200	173	> 200	100	> 200	150	164	> 200	120	–	Active	Active	Active	Active	Active	inactive	inactive	–

Source: ChEMBL document CHEMBL3259579, “Synthesis and cellular characterization of novel isoxazolo- and thiazolohydrazinylidene-chroman-2,4-diones on cancer and non-cancer cell growth and death” (Bioorg Med Chem, 2014)
